Measured values taken from article PMC8842743 (Journal of Alzheimer's Disease Reports, 2022).

Assays:
[1] = tested on: Aβ1-x in plasma and CSF of beagle dogs; experiment: Pharmacodynamics in cannulated beagle dogs; type: in vivo, dog; conditions: 1.5 mg/kg oral
Outline: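 Six male cannulated beagle dogs received a single 1.5 mg/kg oral dose in 1% hydroxyethylcellulose. Plasma was sampled pre-dose and at 0.5–48 h. CSF was sampled 0.5 h pre-dose (baseline) and at 3, 6, 9, 24 and 48 h. Aβ1–x was measured by sandwich ELISA (m266.2 capture, biotinylated 3D6 reporter), averaged across dogs and expressed relative to baseline. Statistics: ANOVA with Tukey post hoc.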

[2] = tested on: CSF Aβ1–40, Aβ1–42, sAβPPα, sAβPPβ in healthy subjects; experiment: Clinical multiple-dose CSF pharmacodynamics; type: in vivo, human
[3] = Dog plasma protein binding; type: in vitro ADME; conditions: equilibrium dialysis of dog plasma
Outline: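 Fraction unbound was determined in vitro by equilibrium dialysis of mouse brain homogenate or dog plasma. Unbound concentrations were derived by multiplying the total measured concentrations by this fraction unbound.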

[4] = tested on: Aβ1-x, C99, sAβPPβ in PDAPP mice; experiment: In vivo pharmacodynamics in PDAPP mice; parameters: species or system mouse; conditions: 3.0 mg/kg oral
Outline: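 Young (2–3 months) female PDAPP mice (n = 6–8 per group) got a single oral gavage of vehicle (7% Pharmasolve, 10 mL/kg) or 0.3, 1.0 or 3.0 mg/kg. Hippocampal and cortical Aβ1–x, C99 and sAβPPβ were measured in brain extracts 3 h post-dose. In a time course (3.0 mg/kg, n = 6), hippocampal and CSF Aβ1–x were measured at 3, 6, 9 and 12 h. Statistics: ANOVA, then Tukey post hoc, p < 0.05.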

[5] = tested on: PDAPP primary cortical neurons; experiment: PDAPP neuronal cytotoxicity; type: cell-based, mouse
Outline: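 Primary cortical neurons from gestational-day-16 PDAPP (APP V717F) embryos were grown at 15×10^4 cells/well in DMEM/F12 (1:1) with B27. Cells were exposed to test compound for 24 h at 37°C. Viability was read by MTT assay as absorbance at 595 nm.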

[6] = Clinical single-dose plasma pharmacokinetics; type: in vivo, human; conditions: for Cmax / AUC (0∞) / t1/2 / CLR: geometric mean (CV%); for tmax: median (range)
Outline: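 Healthy subjects received single oral doses of placebo or 0.1 mg (n = 3 per group), or 0.4, 1.6, 5, 15 or 45 mg (n = 8 per group). Plasma was sampled immediately pre-dose and up to 120 h post-dose. Reported parameters were Cmax, tmax, terminal t1/2, AUC0–∞, clearance and apparent volume of distribution.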

patients with mild AD = conditions: Phase II study; cited from earlier work
[7] = Clinical multiple-dose pharmacokinetics; type: in vivo, human; conditions: for AUCτ,ss / CLR / t1/2 / tmax: day 14; for AUCτ,ss / CLR / t1/2 / Cmax: geometric mean (CV%); for tmax: median (range); for Cmax: day 14 steady state
Outline: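 Healthy subjects took daily oral doses for 14 days. Plasma was sampled up to 24 h after the first dose, before the day-14 dose and up to 120 h after it, plus pre-dose troughs every 2 days to assess steady state. Clearance, apparent volume, tmax and t1/2 were reported. Accumulation ratio = AUCτ,ss divided by first-dose AUCτ, per subject.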

[8] = tested on: CSF Aβ1–40 and Aβ1–42 in healthy subjects; experiment: Clinical single-dose CSF Aβ pharmacodynamics; type: in vivo, human
Outline: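 Healthy subjects received single doses of 1.6, 10 or 26 mg or placebo. Serial CSF was drawn through an indwelling subarachnoid lumbar catheter from 4 h pre-dose to 36 h post-dose. For each subject, the time of the lowest observed Aβ1–40 and Aβ1–42 concentration, the change from baseline at nadir and the 24 h time-averaged change from baseline were reported.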

[9] = 1 mg daily for 14 days, 24 h after final dose
[10] = 26 mg daily for 14 days, samples below LLOQ assigned one-half the LLOQ

Q: What does the source list for `COc1cnc(C(=O)Nc2ccc(F)c([C@]34CN(c5ncc(F)cn5)C[C@H]3CSC(N)=N4)c2)cn1` [LY3202626]?
A: time CSF Aβ1-x remained significantly suppressed after dosing [1]: 24 h; maximal reduction of CSF Aβ1-x ([1]; 9 h time point): ~80%; reduction of plasma Aβ1-x ([1]; 48 h time point): approximately 40%; suppression of plasma Aβ1-x levels ([1]; by 2 h after dosing, vs baseline): up to 80%; decrease in CSF Aβ1–40 from baseline [2, 9]: approximately 50%; decrease in CSF Aβ1–42 from baseline [2, 9]: approximately 50%; lowering of CSF Aβ species, modeling of the clinical data ([2]; 12 mg QD): at least 90%; increase in CSF sAβPPα from baseline ([2]; 26 mg daily for 14 days): 111%; reduction in CSF sAβPPβ from baseline ([2]; 26 mg daily for 14 days): 92.7%; reduction in CSF Aβ1–40 from baseline [2, 10]: approximately 94%; reduction in CSF Aβ1–42 from baseline [2, 10]: approximately 94%; decrease in CSF sAβPPβ ([2]; multiple doses of 6 mg): more than 70%; dog plasma free fraction [3]: 0.009; Cortex C99 decrease vs vehicle ([4]; 3 h): 65%; Cortex sAβPPβ decrease vs vehicle ([4]; 3 h): 34%; CSF Aβ1-X reduction vs vehicle, time course ([4]; 3 hrs): 75%; EC50 ([5]; read-out: EC50 for inducing cytotoxicity in PDAPP neurons, MTT): > 100 µM; IC50 ([5]; read-out: PDAPP 1° Neuron Cytotox Relative IC50, n = 1/7): > 100 µM; Renal clearance ([6]; healthy subjects, across dose levels): approximately 1 L/h; Apparent oral clearance ([6]; healthy subjects, across dose levels except 15 mg): approximately 26 L/h; terminal t1/2 ([6]; healthy subjects, single oral doses, plasma): approximately 20 h; Cmax ([6]; single dose 0.1 mg, n = 3): 0.169 (50) ng/mL; tmax ([6]; single dose 0.1 mg): 3.08 (3.00–6.00) h; Cmax ([6]; single dose 0.4 mg, n = 8): 0.486 (81) ng/mL; tmax ([6]; single dose 0.4 mg): 3.55 (3.00–8.00) h; Cmax ([6]; single dose 1.6 mg, n = 8): 2.89 (70) ng/mL; AUC (0∞) ([6]; single dose 1.6 mg): 60.6 (49) ng·h/mL; t1/2 ([6]; single dose 1.6 mg): 23.0 (21) h; tmax ([6]; single dose 1.6 mg): 3.00 (3.00–4.00) h; Cmax ([6]; single dose 5 mg, n = 8): 7.91 (56) ng/mL; AUC (0∞) ([6]; single dose 5 mg): 197 (38) ng·h/mL; CLR ([6]; single dose 5 mg): 1.09 (64) L/h; t1/2 ([6]; single dose 5 mg): 19.8 (42) h; tmax ([6]; single dose 5 mg): 4.03 (2.90–24.12) h; Cmax ([6]; single dose 15 mg, n = 8): 21.3 (77) ng/mL; AUC (0∞) ([6]; single dose 15 mg): 393 (84) ng·h/mL; CLR ([6]; single dose 15 mg): 0.829 (37) L/h; t1/2 ([6]; single dose 15 mg): 19.5 (25) h; tmax ([6]; single dose 15 mg): 3.01 (1.98–4.00) h; Cmax ([6]; single dose 45 mg, n = 8): 92.5 (47) ng/mL; AUC (0∞) ([6]; single dose 45 mg): 1680 (34) ng·h/mL; CLR ([6]; single dose 45 mg): 1.03 (53) L/h; t1/2 ([6]; single dose 45 mg): 21.5 (19) h; tmax ([6]; single dose 45 mg): 2.54 (2.00–4.07) h; hepatotoxicity (patients with mild AD): no evidence of hepatotoxicity; AUCτ,ss ([7]; multiple dose 1 mg): 38.6 (25) ng·h/mL; CLR ([7]; multiple dose 1 mg): 1.61 (46) L/h; t1/2 ([7]; multiple dose 1 mg): 33.1 (38) h; tmax ([7]; multiple dose 1 mg): 4.04 (3.98–4.23) h; Cmax ([7]; multiple dose 1 mg, n = 8): 2.57 (25) ng/mL; AUCτ,ss ([7]; multiple dose 6 mg): 151 (54) ng·h/mL; CLR ([7]; multiple dose 6 mg): 1.09 (86) L/h; t1/2 ([7]; multiple dose 6 mg): 38.1 (29) h; tmax ([7]; multiple dose 6 mg): 3.87 (1.95–4.00) h; Cmax ([7]; multiple dose 6 mg, n = 9): 11.2 (71) ng/mL; AUCτ,ss ([7]; multiple dose 26 mg): 1020 (50) ng·h/mL; CLR ([7]; multiple dose 26 mg): 1.29 (39) L/h; t1/2 ([7]; multiple dose 26 mg): 46.3 (25) h; tmax ([7]; multiple dose 26 mg): 4.03 (2.00–5.78) h; Cmax ([7]; multiple dose 26 mg, n = 9): 72.8 (61) ng/mL; CSF Aβ1–42 mean reduction from baseline at nadir ([8]; single dose 1.6 mg): –33.4%; time of mean nadir of CSF Aβ1–42 ([8]; single dose 1.6 mg): approximately 10 h; CSF Aβ1–42 mean reduction from baseline at nadir ([8]; single dose 26 mg): –71.6%; time of mean nadir of CSF Aβ1–42 ([8]; single dose 26 mg): approximately 28 h
